Source: ChEMBL document CHEMBL1123335, “Synthesis and class III antiarrhythmic activity of (phenylbut-2-enyl)ammonium salts. Effect of conformation on activity” (J Med Chem, 1986)
“And” between values parts separate entries of the source, which are not always exact repeats. Equal entries are not always repeated.

Key:
[1] = test system: Canis familiaris; assay: In vivo antiarrhythmic efficacy in anesthetized dogs; 2/2
[2] = test system: Canis familiaris; assay: Compound was evaluated for intraduodenal bioavailability in anesthetized dogs measured as mean blood pressure at a dose of 10/30 range; 6/2; format: ADME, organism-based, Canis lupus familiaris, Artery; conditions: dog, in vivo
Procedure, shortened: (§1)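 Pentobarbital-anesthetized (30 mg/kg i.v.) dogs, 8–20 kg, either sex. Compound given intraduodenally as a 0.5% tragacanth suspension, usually as two doses, the second cumulative. HR, BP, FRP and conduction were measured at 15, 30 and 45 min postdose. Mean BP reported as % change from control, low dose/high dose, for each animal.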

[3] = species on record: Canis familiaris; assay: Compound was evaluated for intracellular electrophysiology in canine Purkinje fiber measured as maximum prolongation of APD95 observed at a dose of 1 uM; format: functional, Canis lupus familiaris
Procedure, shortened: (§2)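 Canine Purkinje fibers superfused at 37 ± 0.5 °C, pH 7.35–7.40 (95:5 O2/CO2), paced at 1.0 Hz (2-ms pulses, 2× diastolic threshold). Fibers stabilized up to 1 h. Intracellular microelectrode (3 M KCl) recording of APD95, 30 min exposure per concentration across 10^-8–10^-4 M. Value is concentration giving 20% APD95 prolongation, or maximum prolongation with its concentration.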

[4] = species on record: Canis familiaris; assay: Intracellular electrophysiology in canine Purkinje fiber measured as maximum prolongation of APD95 observed at a dose of 10 uM; format: functional, Canis lupus familiaris
Procedure, shortened: as §2

[5] = species on record: Canis familiaris; assay: Compound was evaluated for intracellular electrophysiology in canine Purkinje fiber measured as concentration that caused 20% prolongation of action potential duration (APD95) at a dose range of 0.01-10 uM; NR=Not reached; format: functional; conditions: Canis lupus familiaris
Procedure, shortened: as §2

[6] = species on record: Canis familiaris; assay: Intracellular electrophysiology in canine potential (Vmax) at a dose range.; format: functional; conditions: Canis lupus familiaris
Procedure, shortened: (§3)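 Canine Purkinje fibers at 37 ± 0.5 °C, gassed 95:5 O2/CO2 (pH 7.35–7.40), stimulated at 1.0 Hz. Maximum upstroke velocity (Vmax) recorded by glass microelectrode after up to 1 h stabilization. Compounds tested at 10^-8–10^-4 M with 30 min exposure per concentration. Reported as maximum observed effect on Vmax and the concentration at which it occurred.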

[7] = species on record: Canis familiaris; assay: Compound was evaluated for intracellular electrophysiology in canine Purkinje fiber measured as concentration that caused 20% prolongation of action potential duration (APD95) at a dose range of 0.01-1 uM; format: functional, Canis lupus familiaris
Procedure, shortened: as §2

[8] = test system: Canis familiaris; assay: Compound was evaluated for intraduodenal bioavailability in anesthetized dogs measured as mean blood pressure at a dose of 10/30 range; 8/8; format: ADME, organism-based, Canis lupus familiaris, Artery; conditions: dog, in vivo
Procedure, shortened: as §1

[9] = species on record: Canis familiaris; assay: Compound was evaluated for intracellular electrophysiology in canine potential (Vmax) at a dose of 100 uM; format: functional; conditions: Canis lupus familiaris
Procedure, shortened: as §3

[10] = species on record: Canis familiaris; assay: Compound was evaluated for intracellular electrophysiology in canine Purkinje fiber measured as maximum prolongation of APD95 observed at 10 uM; format: functional, Canis lupus familiaris
Procedure, shortened: as §2

[11] = species on record: Canis familiaris; assay: Intracellular electrophysiology in canine Purkinje fiber measured as concentration that caused 20% prolongation of action potential duration (APD95); format: functional, Canis lupus familiaris
Procedure, shortened: as §2

[12] = species on record: Canis familiaris; assay: Compound was evaluated for intracellular electrophysiology in canine potential (Vmax) at 10 uM; format: functional; conditions: Canis lupus familiaris
Procedure, shortened: as §3

[13] = test system: Canis familiaris; assay: Compound was evaluated for intraduodenal bioavailability in anesthetized dogs measured as mean blood pressure at a dose of 10/30 range; 10/31; format: ADME, organism-based, Canis lupus familiaris, Artery; conditions: dog, in vivo
Procedure, shortened: as §1

[14] = test system: Canis familiaris; assay: In vivo antiarrhythmic efficacy in anesthetized dogs
[15] = species on record: Canis familiaris; assay: Compound was evaluated for intracellular electrophysiology in canine uM; format: functional; conditions: Canis lupus familiaris
Procedure, shortened: as §3

[16] = test system: Canis familiaris; assay: Compound was evaluated for intraduodenal bioavailability in anesthetized dogs measured as mean blood pressure at a dose of 10/60 range; 13/23; format: ADME, organism-based, Canis lupus familiaris, Artery; conditions: dog, in vivo
Procedure, shortened: as §1

[17] = species on record: Canis familiaris; assay: Compound was evaluated for intracellular electrophysiology in canine potential (Vmax) at a dose of 1 uM; format: functional, Canis lupus familiaris; conditions: at 1 µM
[18] = species on record: Canis familiaris; assay: Compound was evaluated for intracellular electrophysiology in canine potential (Vmax) at a dose of 10 uM; format: functional, Canis lupus familiaris
Procedure, shortened: as §3

[19] = test system: Canis familiaris; assay: In vivo antiarrhythmic efficacy in anesthetized dogs; Inactive at 3 mg/kg
[20] = species on record: Canis familiaris; assay: Compound was evaluated for intracellular electrophysiology in canine potential (Vmax) at a dose range of 0.01-10 uM; format: functional; conditions: Canis lupus familiaris; at 0.01 to 10 µM
Procedure, shortened: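 Isolated cardiac fibres superfused with bicarbonate/glucose salt solution gassed 95:5 O2/CO2 (pH 7.35–7.40), 37 ± 0.5 °C. Bipolar stimulation at 1.0 Hz with 2-ms square pulses at twice diastolic threshold. Intracellular recording with 3 M KCl glass microelectrodes after up to 1 h stabilization. Each concentration (10^-8–10^-4 M) applied for 30 min. Value is the maximum Vmax effect and the concentration at which it occurred, per study.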

[21] = test system: Canis familiaris; assay: In vivo antiarrhythmic efficacy in anesthetized dogs; 2/3
[22] = test system: Canis familiaris; assay: Compound was evaluated for intraduodenal bioavailability in anesthetized dogs measured as mean blood pressure at a dose of 10/30 range; 8/49; format: ADME, organism-based, Canis lupus familiaris, Artery; conditions: dog, in vivo
Procedure, shortened: as §1

[23] = species on record: Canis familiaris; assay: Compound was evaluated for intracellular electrophysiology in canine Purkinje fiber measured as concentration that caused 20% prolongation of action potential duration (APD95) at a dose range of 0.1-10 uM; format: functional, Canis lupus familiaris
Procedure, shortened: as §2

[24] = test system: Canis familiaris; assay: Compound was evaluated for intraduodenal bioavailability in anesthetized dogs measured as mean blood pressure at a dose of 10/30 range; 19/3; format: ADME, organism-based, Canis lupus familiaris, Artery; conditions: dog, in vivo
Procedure, shortened: as §1

[25] = test system: Canis familiaris; assay: Compound was evaluated for intraduodenal bioavailability in anesthetized dogs measured as mean blood pressure at a dose of 3 range; format: ADME, organism-based, Canis lupus familiaris, Artery; conditions: dog, in vivo, other
Procedure, shortened: as §1

[26] = species on record: Canis familiaris; assay: Concentration at which maximum observed effect on the action potential (Vmax) at a dose range of 0.1-100 uM occurred; 2/2; format: functional, Canis lupus familiaris
[27] = species on record: Canis familiaris; assay: Compound was evaluated for intracellular electrophysiology in canine Purkinje fiber measured as concentration that caused 20% prolongation of action potential duration (APD95) at a dose range of 0.01-100 uM; format: functional, Canis lupus familiaris
Procedure, shortened: as §2

[28] = species on record: Canis familiaris; assay: Compound was evaluated for intracellular electrophysiology in canine potential (Vmax) at 100 uM; format: functional; conditions: Canis lupus familiaris
Procedure, shortened: as §3

[29] = species on record: Canis familiaris; assay: Compound was evaluated for intracellular electrophysiology in canine Purkinje fiber measured as concentration that caused 20% prolongation of action potential duration (APD95) at a dose range of 0.1-100 uM; format: functional, Canis lupus familiaris
Procedure, shortened: as §2

[30] = species on record: Canis familiaris; assay: Compound was evaluated for intracellular electrophysiology in canine Purkinje fiber measured as maximum prolongation of APD95 observed at 1 uM; format: functional, Canis lupus familiaris
Procedure, shortened: as §2

[31] = species on record: Canis familiaris; assay: Compound was evaluated for intracellular electrophysiology in canine Purkinje fiber measured as maximum prolongation of APD95 observed at a dose range of 100 uM; format: functional, Canis lupus familiaris
Procedure, shortened: as §2

[32] = species on record: Canis familiaris; assay: Compound was evaluated for intracellular electrophysiology in canine potential (Vmax) at a dose range of 100 uM; format: functional; conditions: Canis lupus familiaris
Procedure, shortened: as §3

[33] = test system: Canis familiaris; assay: Compound was evaluated for intraduodenal bioavailability in anesthetized dogs measured as mean blood pressure at a dose of 10/30 range; 2/16; format: ADME, organism-based, Canis lupus familiaris, Artery; conditions: dog, in vivo
Procedure, shortened: as §1

Which results are given for CCCCCCC[N+](CC)(CC)C/C=C\Cc1ccccc1Cl.[Cl-]?
Efficacy [1]: 2; Bioavailabiility [2]: 6%; APD95 [3]: 72%; APD95 [4]: 16%; C20 [5]: Not reached; Vmax [6]: Minimal; C20 [7]: <0.1 µM; Bioavailabiility [8]: 8%

CCN(CC)CC#CCc1ccc(Cl)cc1.Cl was tested. Which APD95 [4] did it give?
The APD95 was -6%.

And the C20 [5]?
Its C20 is “Not reached”.

And the Vmax [9]?
The Vmax was -34%.

For CCN(CC)C/C=C\Cc1ccc([N+](=O)[O-])cc1.Cl, which APD95 [10] is on record?
Its APD95 is 25%.

And the C20 [11]?
Its C20 is 0.9 µM.

What about the Vmax [12] of the same molecule?
The Vmax was -13%.

What about the Bioavailabiility [13] of the same molecule?
Its Bioavailabiility is 10%.

With CCCCCCC[N+](CC)(CC)C/C=C\Cc1ccc(Br)cc1.O=P([O-])(O)O as the molecule, how does the Efficacy [1] read?
Its Efficacy is 2.

What about the Effective dose [14] of the same molecule?
The Effective dose was 1 mg/kg and 3 mg/kg.

What about the C20 [11] of the same molecule?
The C20 was 5.7 µM.

And the Vmax [6]?
Its Vmax is “Minimal”.

Which C20 [11] does the source give for CCCCCCC[N+](CC)(CC)C/C=C/Cc1ccc(Cl)cc1.Cc1ccc(S(=O)(=O)[O-])cc1 here?
Its C20 is <1 µM and 1.9 µM and 1.4 µM.

How did the Efficacy [1] turn out when CCCCCCC[N+](CC)(CC)C/C=C\Cc1ccc(Cl)cc1.O=P([O-])(O)O was run?
Its Efficacy is 2.

And the Effective dose [14]?
The Effective dose was 0.3 mg/kg.

And the APD95 [4]?
The APD95 was 28% and 29% and 23%.

With CC[N+](CC)(CC)CC#CCc1ccc(Cl)cc1.[I-] as the molecule, how does the C20 [11] read?
The C20 was 0.3 µM.

What about the APD95 [4] of the same molecule?
The APD95 was 53%.

And the Vmax [15]?
The Vmax was -6%.

With CCCCCCC[N+](CC)(CC)C/C=C\Cc1cccc(Cl)c1Cl.Cc1ccc(S(=O)(=O)[O-])cc1 as the molecule, how does the C20 [11] read?
Its C20 is 2 µM.

And the APD95 [4]?
The APD95 was 35%.

What about the Vmax [6] of the same molecule?
Its Vmax is “Minimal”.

What about the Bioavailabiility [16] of the same molecule?
Its Bioavailabiility is 13%.

How did the APD95 [17] turn out when CCCCCCC[N+](CC)(CC)CCCCc1ccc(Cl)cc1.O=P([O-])(O)O [CLOFILIUM PHOSPHATE] was run?
The APD95 was 25% and 29%.

And the Effective dose [14]?
Its Effective dose is 0.1 mg/kg.

What about the C20 [11] of the same molecule?
Its C20 is 2 µM.

What about the APD95 [18] of the same molecule?
Its APD95 is 78% and 27%.

What about the APD95 [4] of the same molecule?
The APD95 was 29% and 46%.

What about the Effective dose [19] of the same molecule?
Its Effective dose is 0.5 mg/kg.

And the Vmax [20]?
Its Vmax is -21%.

What about the Efficacy [21] of the same molecule?
The Efficacy was 2.

C[N+](C)(C)C/C=C\Cc1ccc(Cl)cc1.[Cl-] was tested. Which C20 [11] did it give?
Its C20 is 0.3 µM.

And the APD95 [4]?
Its APD95 is 43%.

And the Bioavailabiility [22]?
The Bioavailabiility was 8%.

And the Vmax [6]?
The Vmax was “Minimal”.

For CCCCCCC[N+](CC)(CC)C/C=C\Cc1ccc(Cl)cc1.Cc1ccc(S(=O)(=O)[O-])cc1, which APD95 [4] is on record?
Its APD95 is 42% and 47% and 23%.

For CCN(CC)C/C(C)=C(/C)Cc1ccc([N+](=O)[O-])cc1.Cl, which C20 [23] is on record?
Its C20 is 0.4 µM.

What about the Effective dose [14] of the same molecule?
Its Effective dose is 0.1 mg/kg and 0.3 mg/kg.

What about the APD95 [10] of the same molecule?
The APD95 was 66% and 55%.

What about the Bioavailabiility [24] of the same molecule?
Its Bioavailabiility is 19%.

What about the Bioavailabiility [25] of the same molecule?
The Bioavailabiility was 9%.

What about the Efficacy [26] of the same molecule?
Its Efficacy is 2.

What about the C20 [27] of the same molecule?
The C20 was 0.05 µM.

And the Vmax [28]?
The Vmax was -28% and -52%.

And the C20 [29]?
Its C20 is <0.1 µM.

And the “Max APD95” value [30]?
Its value is 27%.

What does the source list for CCN(CC)C/C(C)=C(/C)Cc1ccc([N-]S(C)(=O)=O)cc1.[Na+]?
APD95 [31]: 78%; C20 [11]: 2.2 µM; Vmax [32]: -13%; Bioavailabiility [33]: 2%
